Results of several laboratories.
Each line is one published result; the experiments were not run side by side.
Organism: Candida albicans
Effect on: microbial growth

SMILES	test	test system	setting	MIC
C[C@@H]1[C@H](O)[C@@H](C)/C=C/C=C/C=C/C=C/C=C/C=C/C=C/[C@H](O[C@@H]2O[C@H](C)[C@@H](O)[C@H](N)[C@@H]2O)C[C@@H]2O[C@](O)(C[C@@H](O)C[C@@H](O)[C@H](O)CC[C@@H](O)C[C@@H](O)CC(=O)O[C@H]1C)C[C@H](O)[C@H]2C(=O)O	broth dilution	–	–	0.25 µg/mL
O=C(CCc1ccc(O)c(O)c1)NCCCCCCCC[P+](c1ccccc1)(c1ccccc1)c1ccccc1.[Br-]	broth dilution	ATCC90028	24 h	> 32 µg/mL
CC1=NN(CNc2c(O)c(S(=O)(=O)O)cc3ccccc23)C(=O)C1=NNn1c(-c2ccccc2)nc2ccccc2c1=O	broth dilution	–	–	41.8 µM
O=C(CCCCCCCCCC[P+](c1ccccc1)(c1ccccc1)c1ccccc1)Nc1cc(O)c(O)c(O)c1.[Br-]	broth dilution	ATCC90028	24 h	8 µg/mL
N=C(N)NCc1ccc(NC(=O)C23CCC(C(=O)Nc4ccc(C5=CCN(C(=N)N)CC5)cc4)(CC2)CC3)cc1	broth dilution	–	48 h, clinical isolate	0.2 µg/mL
CC1=NN(CNC(=O)c2ccccn2)C(=O)C1=NNn1c(-c2ccccc2)nc2ccccc2c1=O	broth dilution	–	–	104 µM
O=C(CCc1cc(O)c(O)c(O)c1)NCCCCCCCC[P+](c1ccccc1)(c1ccccc1)c1ccccc1.[Br-]	broth dilution	ATCC90028	24 h	> 32 µg/mL
O=C1NN=C(N=Cc2ccccc2O)C1=NNn1c(-c2ccccc2)nc2ccccc2c1=O	broth dilution	–	–	111 µM
CCOC(=O)c1nc2ccccc2c(=O)n1Cc1cn(-c2ccc(C)cc2)nn1	broth dilution	ATCC90028	–	250 µg/mL
CCc1nc(N)nc(N)c1C#CCc1cc(OC)ccc1OC	resazurin	–	–	250 µM
OC(Cn1cncn1)(Cn1cncn1)c1ccc(F)cc1F	–	SC5314	–	2 µg/mL
CC1=NN(CNc2ccccc2[N+](=O)[O-])C(=O)C1=NNn1c(-c2ccccc2)nc2ccccc2c1=O	broth dilution	–	–	50.4 µM
OC(Cn1cncn1)(Cn1cncn1)c1ccc(F)cc1F	broth dilution	ATCC10231	–	1 µg/mL
O=C(CCCCCCCC[P+](c1ccccc1)(c1ccccc1)c1ccccc1)Nc1cc(O)c(O)c(O)c1.[Br-]	broth dilution	ATCC90028	24 h	> 32 µg/mL
CC1=NN(CNc2ccc(C(=O)O)cc2)C(=O)C1=NNn1c(-c2ccccc2)nc2ccccc2c1=O	broth dilution	–	–	50.5 µM
C=C1C(=O)O[C@@H](CCCCCCCCCCCCC)[C@@H]1C(=O)O	–	SC5314	–	64 µg/mL
